Measurements published in the EternaBench riboswitch data.

Test system: MS2 coat protein
Experiment: apparent Kd, MS2 coat protein; higher = weaker binding; RNA-MaP array; FMN 200 µM where present
How it was run: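 Binding was read on Illumina sequencing-chip clusters where stalled E. coli RNA polymerase had transcribed each design. A titration of SNAP-549-labelled MS2 coat protein began at 0.7 or 1.5 nM and doubled to 3 µM, once without ligand and once with constant ligand, in 100 mM Tris-HCl pH 7.5, 80 mM KCl, 4 mM MgCl2, BSA, DTT, yeast tRNA and Tween-20. The apparent Kd is the median of filtered per-cluster binding-curve fits, based on green signal normalised to red-channel RNA signal and control-cluster median Fmax.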

[1] = designed as: OFF switch for flavin mononucleotide, no ligand
[2] = ligand present: flavin mononucleotide, designed as: OFF switch for flavin mononucleotide
[3] = designed as: ON switch for flavin mononucleotide, no ligand
[4] = ligand present: flavin mononucleotide, designed as: ON switch for flavin mononucleotide

Row | Sequence | apparent Kd [1] | apparent Kd [2] | apparent Kd [3] | apparent Kd [4]
1 | CAGGUAGACUGAGGAUAUACAAUAAACAGCUAGUCUAUCUAGCUGCUCACAUGAGGAUCACCCAUGUAGAAGGCAGUCUGCCUG | 18.7 nM | 45.1 nM | – | –
2 | UGUGUGUGGGCAGGAUAUACAUGAAUAUAUAUGAUGUAGUAUGAUGUAACAUGAGGAUCACCCAUGUAGAAGGGCCGGUGUAUG | 122 nM | 140 nM | – | –
3 | UUUCAGCUCACAUGAGGAUCACCCAUGUCGGUUCGCCCGGACAGAAGGCACCCAUGACAAUGCGGUGAGGAUAUGUCAGCAAGG | – | – | 193 nM | 19.3 nM
4 | CCAUCAGCGGGCGGAUCGGUUGGACAUGAGGAUCACCCAUGUAGAAGGACCGGUGGAUUCCGGCGGUAGGAUAUACAUUUGGUG | 9.1 nM | 16.3 nM | – | –
5 | GGGCAAUAGUAGAAGGGAUAUACGAAAGGUAUAUCAGGAUAUACAUGAGGAUCACCCAUGUUCUAACAGUGAUAGUCCUCCCUA | 24.3 nM | 171 nM | – | –
6 | GUCUCGUGAGGAUAUCAUGAUUGACUUAAUUUAUUUUAGCGUGAGAAGGCACAUGAGGAUCACCCAUGUGAUUC | 19.5 nM | 21.3 nM | – | –
7 | ACGUUUUUUGAGGAUAUGCGACGUUCCUUCGUCGUAGAAGGCGAUACAUGAGGAUCACCCAUGUUUAUGGGCAU | 119 nM | 137 nM | – | –
8 | CUGACAGUGUAGCGCGUCUAGCCAGAGGAUAUCCACAUGAGGAUCACCCAUGUCAUGUCCUCGCGGGAGAAGGCUGGCUUGGCG | 204 nM | 54.3 nM | – | –
9 | UUGGACUACGUAGGAUAUGUAGGAUUUUCCUACAUGAGGAUCACCCAUGUUAGCAUGGAAGAAGGACAGAAGGACGUGGUCCAU | – | – | 782 nM | 79.3 nM
10 | GGAUGGACCCAGAAGGGCAGAUUCCGAGGGAUUUGAGAUGAGCGGAUAUGUAGGAUAUGGGUGGACAUGAGGAUCACCCAUGUC | – | – | 231 nM | 46.6 nM
11 | AAUAUAAAGAGCUGGACCUUAAUAACAUGAGGAUCACCCAUGUAGGAUAUCAGCACGAUAAGUGCUGAGAAGGACAUCCAGCUC | 14.4 nM | 15.1 nM | – | –
12 | GUUGUUUCUGAGGAUAUUAUUUUUUUCGAUUGAUAAGAAGGCAGUACAUGAGGAUCACCCAUGUGGGUUGUUUG | 54.5 nM | 164 nM | – | –
13 | GUAACUCAUGUAGGAUAUGCAUGGCGAAGCUACGCAGAAGGACAUGAGGAUCACCCAUGUUCUAGCGUCUGAGUACAGAUGCAA | 60.2 nM | 436 nM | – | –
14 | AGGCGAGUAGGAUAUGCGUUUUUACGGGAAAGCUGGAUGGUACAUGAGGAUCACCCAUGUAGAAGGGCUCUGAA | 23.4 nM | 21.8 nM | – | –
15 | AGGUACAUGAGGAUCACCCAUGUAAGAGACCUCAUGCGAUGUAGAAGGAUUAUCCGAGAAGAGGAAUAGGAUAUACAUGAGAAA | 158 nM | 127 nM | – | –
16 | GUAGCACAUGAUUUACAUGAGGAUCACCCAUGUAACAUGGGUAAGGAUAUUGAUGUGAAGUUAAUCAAGAAGGUACUAUGCUAC | – | – | 9.65 nM | 6.35 nM
17 | GGAGCACAUGAAUACAUGAGGAUCACCCAUGUCAAAAGAUAUGAGGAUAUGGAUCGGAAAACGAUCUAGAAGGCAUAGUGCUCC | – | – | 28.8 nM | 6.98 nM
18 | CGUGCGUCGACAGGAUAUACAGAUUGGCUCCGGUACAUGAGGAUCACCCAUGUAGAAGGGUCACGCACAGUUAGUUCGUUAUUA | 8.52 nM | 37.9 nM | – | –
19 | UGGCUACAUGAGGAUCACCCAUGUCAGGAUAUGCCGUCGGCUUGCGUUCGUCGUUUGGGUAGAAGGGACUGCGG | 83.1 nM | 91.5 nM | – | –
20 | UGUUCUAUGUAGAAGGCCCAUAUCUGUUCUUAGGGAGGAUAUACAUGAGGAUCACCCAUGUGUAGAGCUGGUGGACUGGUCAGC | 15.4 nM | 35.5 nM | – | –
21 | CACGUCCUCACAGGAUAUGCUGGACUUUGUCCAGCAGAAGGGUGAAACAUGAGGAUCACCCAUGUUAGGACGUGUAUAUUUAAU | – | – | 86.7 nM | 625 nM
22 | CUUCGUAUAGAGGAUAUAGGAUACUACGGUGUCCUAGAAGGCUGUACAUGAGGAUCACCCAUGUACUUCAGAUC | 11.7 nM | 13.5 nM | – | –
23 | UUAAACGGAGGAUAUACAUUUUUUUUAUUAUCCUCAUUAAAACAUGAGGAUCACCCAUGUAGAAGGCCGAAAUU | 79.6 nM | 292 nM | – | –
24 | AAAAGUUGGUAAGGAUAUCCCACAUUAUUCUGACCCGUGCAAGCUACAUGAGGAUCACCCAUGUGGGAGAAGGUGCGUUAAAGA | 54.7 nM | 64.6 nM | – | –
25 | UGAACAAUGUAGAAGGCCCAUAUUUAUAUAUAGGGAGGAUAUACAUGAGGAUCACCCAUGUAAAGAGCAAGAGGACUUGACAGA | 9.27 nM | 15.7 nM | – | –
26 | GGUGCGUUUGUGAGGAUAUGCUGGUCCUUGGUUCGGCAGAAGGCACAUGAGGAUCACCCAUGUGGUGUCGCACC | 94.6 nM | 51.5 nM | – | –
27 | GUUACAUGAGGAUCACCCAUGUAUGUGUGGGAGUAAGUGUCUUAGGAUAUCUAUCAUUUAAUAUAAGAGAAGGAAGAUUGUUGU | – | – | 109 nM | 140 nM
28 | GUAGCUAUCGGAGGAUAUUCAUACCGGAAACGGACAUGAGGAUCACCCAUGUGGCGAAAGUCUUGGGAGAAGGCCGAUAGCUAC | – | – | 75.5 nM | 6.28 nM

Row | Sequence | apparent Kd [1] | apparent Kd [2] | apparent Kd [3] | apparent Kd [4]
29 | UAUUUAAUCAUAGGAUAUAGUGUGAAAUUUGGACUAGAAGGAUGUAACAUGAGGAUCACCCAUGUGGUAAGUGGGACACAUUGA | – | – | 107 nM | 130 nM
30 | GGUCCGUAACAGAAGGCCGUAACUGGCGGUGGCGGAGGAUAUGUGGGCGGCCCUUGACAACAUGAGGAUCACCCAUGUAUGUAA | – | – | 41.3 nM | 113 nM
31 | GUUAACGCAUGAGGAUAUGCUCGCAUUUCAAGAGCAGAAGGUAUGUCUAUAGACAUGAGGAUCACCCAUGUAUUUAUCAUUGAA | – | – | 245 nM | 39.6 nM
32 | UUAUCUAUGUAAGGAUAUAGAUGAUAUACGCAUCCGACAUGAGGAUCACCCAUGUUAUAUUUUGUCUAGAAGGUACAUUGUCGG | – | – | 204 nM | 179 nM
33 | GGAUCUAUGUAGAAGGCUGUCUUAAAAUAGGACAGAGGAUAUACAUGAGGAUCACCCAUGUACUCCUUUAAAAGGAUCCAAAUA | 5.77 nM | 11 nM | – | –
34 | UCCUUCUGUUGAGGAUAUGUAAGACAGCGGCCGCUAUGGCAGCACGCUGAUACAGAAGGCAACAUGAGGAUCACCCAUGUUCAA | 18.9 nM | 146 nM | – | –
35 | UUGAAGCUCACAGGAUAUCAGUAUGCACGAUCUAGCGCAUUAAUGAACUGCUGAGAAGGGUGAGACAUGAGGAUCACCCAUGUA | – | – | 593 nM | 209 nM
36 | UUCAGCUCGUCAGGAUAUACGUCACUGCGUCAGCAGUGUGGUAAGAUCACAUGAGGAUCACCCAUGUAGAAGGGACGAGCUGAU | 13.7 nM | 235 nM | – | –
37 | AAAACACAUGAGGAUCACCCAUGUAUCUGGACCAUAGGAUAUCCGCGCCCAAUAAGGUGUGGAGAAGGGUGAGCCC | – | – | 158 nM | 181 nM
38 | CCGAGGCUAGGAUAUUGACGAUAAUACAUGAGGAUCACCCAUGUGAGUCGUGUAUGCGCGCAAGAAGGAGUAAUAA | 14 nM | 17.6 nM | – | –
39 | AUCAGCUCGUCAGGAUAUACGUCACUGCUUCGGCAGUGUGGUAAGAUUACAUGAGGAUCACCCAUGUAGAAGGGACGAGCUGAU | 6 nM | 8.61 nM | – | –
40 | CCGGAUACGGGUAGCCUGACAUGAGGAUCACCCAUGUGAUCCAAGGAUAUGGAUCCUAAUUGGAUCCAGAAGGUGGUUGGCUAC | – | – | 682 nM | 369 nM
41 | CUUUGAUGAGGAUAUCGAGGUUAGUACAUGAGGAUCACCCAUGUUAUCCAGGUGUCGGUUCGAGAAGGUAUUGGAC | 16.7 nM | 18.5 nM | – | –
42 | GCGUUGAACGAGAAGGCCAAUACAUGAGGAUCACCCAUGUUGUGAUGUUUUGGAGGAUAUCGAUCGUCGUCUCAUGAGCAACGC | 7.47 nM | 10.2 nM | – | –
43 | UUUAUUAAUUAGAAGGCUUGAUGAAUUACAAUAGACAUGAGGAUCACCCAUGUGUAUUCAUGUCAAGAGGAUAUAGUCAUAUAU | – | – | 11.3 nM | 6.38 nM
44 | AAGGGACAUGAGGAUCACCCAUGUUCGAAAGACGAUGGAUCGCAGGAUAUCCAGUGUUAGAGAGAGGAGAAGGGUGAUCCUAUU | – | – | 36.3 nM | 27.7 nM
45 | UGGUCAUCAUCAGGAUAUUAACGUGGGCUACAUUAAGAAGGGAUAGUGGGAGAGGAAGUGAAACAUGAGGAUCACCCAUGUUGU | – | – | 13.5 nM | 11.3 nM
46 | GUUGGAUGAGGAUAUCGAGGUUAGUACAUGAGGAUCACCCAUGUUAUCCAGGUGUCGGUUCGAGAAGGCAUUGGAC | 32.6 nM | 114 nM | – | –
47 | GGUACCUUCACAGGAUAUGCUAUCGUUUCGGUAGCAGAAGGGUGAUACAUGAGGAUCACCCAUGUGGUGCCAGGGCGUGAGCCC | – | – | 842 nM | 329 nM
48 | UGUGUCUGUAGAGGAUAUCCGGGCGUUCGGCUAGGAGAAGGCUGCAACACAUGAGGAUCACCCAUGUAGGUUGUGUCUCUCUAC | 5.05 nM | 8.48 nM | – | –
49 | CACCGUUAGUGAGGAUAUAGUACAUGAGGAUCACCCAUGUAAUAAAUGAGAAUUUCGGAUGUAUGCUAGAAGGCACAAAUCGGC | 60.4 nM | 65.8 nM | – | –
50 | GUGCAGAUGUAAGGAUAUCGACUGGAUAACAGUCGAGAAGGUACAUGAGGAUCACCCAUGUAAAUGAAAGAUAAUAAACUGCAC | 14.4 nM | 24.9 nM | – | –
51 | AAAAGGCAAGGAUAUACAUGAGGAUCACCCAUGUAAUUCCCGUCGGGAUGACCGAUAUGUAGAAGGUGCAUUAA | 20.1 nM | 43.4 nM | – | –
52 | AUUAUACAUGAGGAUCACCCAUGUCAACAAAGUCGAGGAUAUGGGCAAAUAAAAUAAGAACCAGAAGGCGAAUAAU | – | – | 238 nM | 61 nM
53 | CGCUGUCAUGCAGGAUAUGCAUUGGAUUACAAUGCAGAAGGGCGAUUACAUGAGGAUCACCCAUGUGUAGACAGUGAAGAAGAC | – | – | 167 nM | 11.9 nM
54 | GCGAUUAAGUAGAAGGUACGAUAUAAAUCAAUGUAAGGAUAUACUGACAUGAGGAUCACCCAUGUUUAAUUUGUUUACUGUCGC | – | – | 7.42 nM | 5.99 nM
55 | CAGUACUGAGGAUAUACAUGAGGAUCACCCAUGUGGUCCAGCUAGGAAACUAGCACGUGUAGAAGGCAGUACUG | 36.1 nM | 56.5 nM | – | –
